Values after ≈ are worked out from the molar mass of the structure shown. Square brackets hold non-standard residues; d marks the D form. Peptide text beside a SMILES is read from it. Nphe = O=C(O)CNCc1ccccc1
Assays:
[1] = Proteolytic stability of compound in presence of Pronase by reverse phase HPLC analysis; type: ADME
Procedure, shortened: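 Oligomer (2 mg/mL solution, 250 μL) incubated with Pronase (1.0 mg/mL solution, 50 μL) in 10 mM Tris pH 7.5 (1.2 mL); enzyme activity first confirmed on Nα-benzoyl arginine. Degradation followed by analytical reverse-phase HPLC (10−60% B) at 6, 12, 18 and 50 h; degradation product identified by HRMS.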

[2] = Therapeutic index, ratio of HC10 for human erythrocyte cells to MIC for multidrug resistant bacterial strains; conditions: read-out: TI
Procedure, shortened: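 TI = hemolytic activity divided by median of MIC values. Hemolysis: washed fresh human RBCs (1% v/v in TBS, pH 7.2) with 2-fold oligomer dilutions (1–128 μM), 37 °C, 1 h; supernatant OD 405 nm; melittin 400 μg/mL = 100%, TBS = 0%. HA = concentration giving ≥10% lysis. MICs by broth microdilution, 35 °C, 16–20 h.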

[3] = tested on: Klebsiella pneumoniae; assay: Antibacterial activity against multidrug resistant NDM-1 producing Klebsiella pneumoniae isolate after 16 to 20 hrs by broth microdilution assay; type: functional
[4] = Hemolytic activity against human RBCs after 1 hr by spectrophotometry; type: ADME, cell-based; conditions: erythrocyte
Procedure, shortened: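 Freshly drawn human erythrocytes washed in TBS (pH 7.2, 10 mM Tris, 150 mM NaCl), 1% v/v suspension mixed with 2-fold serial dilutions (1−128 μM) in water; 1 h at 37 °C. After pelleting, supernatant diluted 1:1 with water and hemoglobin read at OD 405 nm. Melittin (400 μg/mL) = 100%, TBS = 0%. Value is the lowest concentration giving ≥10% lysis.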

[5] = tested on: HeLa; assay: Cytotoxicity against human HeLa cells assessed as growth inhibition after 1 hr; type: cell-based
Procedure, shortened: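 HeLa cells seeded at 9000 per well, cultured 24 h; at 80−100% confluency washed with HBSS and exposed 1 h (37 °C, 50 rpm) to 2-fold serial dilutions in EMEM. After washing, MTS/PMS (240/2.4 μg/mL) in HBSS added for 1.5 h; formazan read at 492 nm. 0.2% SDS = 0%, EMEM alone = 100%. Test range 1−128 or 8−1024 μM; IC50 reported.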

[6] = tested on: Escherichia coli; assay: Antibacterial activity against multidrug resistant ESBL producing Escherichia coli isolate after 16 to 20 hrs by broth microdilution assay; type: functional
[7] = tested on: Escherichia coli; assay: Antibacterial activity against Escherichia coli ATCC 25922 after 16 to 20 hrs by broth microdilution assay; type: functional
[8] = tested on: Escherichia coli; assay: Antibacterial activity against multidrug resistant Amp-C producing Escherichia coli isolate after 16 to 20 hrs by broth microdilution assay; type: functional
[9] = tested on: Klebsiella pneumoniae; assay: Antibacterial activity against multidrug resistant KPC producing Klebsiella pneumoniae isolate after 16 to 20 hrs by broth microdilution assay; type: functional
[10] = tested on: Escherichia coli; assay: Antibacterial activity against multidrug resistant NDM-1 producing Escherichia coli isolate after 16 to 20 hrs by broth microdilution assay; type: functional
[11] = tested on: Staphylococcus aureus; assay: Antibacterial activity against methicillin-resistant Staphylococcus aureus isolate after 16 to 20 hrs by broth microdilution assay; type: functional

CC(=O)N[C@@H](CCCCN)C(=O)N(CC(=O)N[C@@H](CCCCN)C(=O)N(CC(=O)N[C@@H](CCCCN)C(=O)N(CC(=O)N[C@@H](CCCCN)C(=O)N(CC(=O)N[C@@H](CCCCN)C(=O)N(CC(=O)N[C@@H](CCCCN)C(=O)N(CC(=O)N[C@@H](CCCCN)C(=O)N(CC(=O)N[C@@H](CCCCN)C(=O)N(CC(N)=O)Cc1ccccc1)Cc1ccccc1)Cc1ccccc1)Cc1ccccc1)Cc1ccccc1)Cc1ccccc1)Cc1ccccc1)Cc1ccccc1 (Ac-K[Nphe]K[Nphe]K[Nphe]K[Nphe]K[Nphe]K[Nphe]K[Nphe]K[Nphe]-NH2)
Stability [1]: Stable
selectivity ratio [2]: > 21
MIC [3]: 128 µM (≈ 290 µg/mL)
HC10 [4]: > 128 µM
IC50 [5]: 101 µM
MIC [6]: 8 µM (≈ 18.1 µg/mL)
MIC [7]: 4 µM (≈ 9.05 µg/mL)
MIC [8]: 8 µM (≈ 18.1 µg/mL)
MIC [9]: 128 µM (≈ 290 µg/mL)
MIC [10]: 2 µM (≈ 4.52 µg/mL)
MIC [11]: 256 µM (≈ 579 µg/mL)

CC(=O)N[C@@H](CCCCN)C(=O)N[C@H](CC(=O)N[C@@H](CCCCN)C(=O)N[C@H](CC(=O)N[C@@H](CCCCN)C(=O)N[C@H](CC(=O)N[C@@H](CCCCN)C(=O)N[C@H](CC(=O)N[C@@H](CCCCN)C(=O)N[C@H](CC(=O)N[C@@H](CCCCN)C(=O)N[C@H](CC(=O)N[C@@H](CCCCN)C(=O)N[C@H](CC(=O)N[C@@H](CCCCN)C(=O)N[C@H](CC(N)=O)Cc1ccccc1)Cc1ccccc1)Cc1ccccc1)Cc1ccccc1)Cc1ccccc1)Cc1ccccc1)Cc1ccccc1)Cc1ccccc1
Stability [1]: Stable
selectivity ratio [2]: 1
MIC [3]: 128 µM (≈ 304 µg/mL)
HC10 [4]: 64 µM
IC50 [5]: 31.1 µM
MIC [6]: 32 µM (≈ 76 µg/mL)
MIC [7]: 64 µM (≈ 152 µg/mL)
MIC [8]: 32 µM (≈ 76 µg/mL)
MIC [9]: 128 µM (≈ 304 µg/mL)
MIC [10]: 64 µM (≈ 152 µg/mL)
MIC [11]: 32 µM (≈ 76 µg/mL)

CC(=O)N[C@@H](CCCCN)CC(=O)N[C@@H](Cc1ccccc1)C(=O)N[C@@H](CCCCN)CC(=O)N[C@@H](Cc1ccccc1)C(=O)N[C@@H](CCCCN)CC(=O)N[C@@H](Cc1ccccc1)C(=O)N[C@@H](CCCCN)CC(=O)N[C@@H](Cc1ccccc1)C(=O)N[C@@H](CCCCN)CC(=O)N[C@@H](Cc1ccccc1)C(=O)N[C@@H](CCCCN)CC(=O)N[C@@H](Cc1ccccc1)C(=O)N[C@@H](CCCCN)CC(=O)N[C@@H](Cc1ccccc1)C(=O)N[C@@H](CCCCN)CC(=O)N[C@@H](Cc1ccccc1)C(N)=O
Stability [1]: Stable
selectivity ratio [2]: 8
MIC [3]: 256 µM (≈ 608 µg/mL)
HC10 [4]: 64 µM
IC50 [5]: 133 µM
MIC [6]: 8 µM (≈ 19 µg/mL)
MIC [7]: 8 µM (≈ 19 µg/mL)
MIC [8]: 16 µM (≈ 38 µg/mL)
MIC [9]: 128 µM (≈ 304 µg/mL)
MIC [10]: 4 µM (≈ 9.5 µg/mL)
MIC [11]: 256 µM (≈ 608 µg/mL)
